Source: article PMC11252475 (Acta Pharmaceutica Sinica. B, 2024)

Tests used:
[1] = target: NaV1.5 (Homo sapiens, UniProt Q14524); assay: Cell membrane chromatography; assay type: binding; settings: capacity factor k′; reflects potential cardiac toxicity; k′ < 0 labeled as 0
[2] = system: rats; assay: Cutaneous trunci pinprick model; assay type: in vivo, rat; settings: 62.3 mmol/L
How it was run: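 Male SD rats under 1%–3% isoflurane had about 6 cm × 6 cm of back shaved, swabbed with alcohol and split into four areas. Test compound (62.3 mmol/L) was given by s.c. infiltration. Pinprick scored 1 for no response and 0 for response. Duration ran from onset to expiration, expressed as mean-score MPE. Effective block was ≥50% MPE; complete block was 100% MPE.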

[3] = system: rats; assay: Sciatic nerve block model; assay type: in vivo, rat; settings: 62.3 mmol/L near sciatic nerve; for motor block duration: extensor postural thrust; for duration of effective sensory blockade: hotplate test
How it was run: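 Test compound (62.3 mmol/L) was injected near the sciatic nerve. Hind limbs were tested every 30 min until back to pre-test baseline. Sensory: paw withdrawal latency on a 55 °C hotplate, timed by stopwatch. Motor: extensor postural thrust in grams on a digital balance. Recovery was 50% of baseline.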

[4] = system: rats; assay: CFA-induced chronic plantar inflammatory pain model; assay type: in vivo, rat; settings: 62.3 mmol/L, 0.2 mL subcutaneous at swollen foot
How it was run: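 Male SD rats (6–8 weeks, 250–300 g) under 1%–3% isoflurane had CFA injected into the right foot. Test compound (62.3 mmol/L, 0.2 mL) or equal-volume saline was given s.c. at the swollen site. Electronic von Frey stimulation to the side of the foot every 10 min after onset. Anesthesia failed when the value fell to half the limb-weight-to-baseline difference or below.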

[5] = system: rats; assay: Plantar incisional pain model; assay type: in vivo, rat; settings: 0.2 mL near incision
How it was run: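 Rats with a plantar incision received test compound or saline, 0.2 mL, near the incision. Local anesthesia was assessed by von Frey stimulation of the lateral sole.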

[6] = system: NaV currents in rat dorsal root ganglion (DRG) neurons; assay: Whole-cell patch clamp, sodium current in DRG neurons; assay type: cell-based; settings: for IC50: F-11 rat/mouse fusion cell line, DRG neuron, read-out: IC50 sodium current
How it was run: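 Male rat DRG neurons (180–200 g donors) were dissociated with collagenase IV (2 mg/mL) then trypsin (10 mg/mL) for 30 min, plated on poly-L-lysine and grown in Neurobasal with FBS and B27. Whole-cell voltage clamp used 3–4 MΩ electrodes. I/V steps ran from −90 to +40 mV in 10 mV increments, 50 ms each.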

[7] = system: NaV currents in rat trigeminal neuron (TG) neurons; assay: Whole-cell patch clamp, sodium current in TG neurons; assay type: cell-based
[8] = Systemic toxicity, intravenous; settings: ICR, mouse, in vivo
[9] = Systemic toxicity, subcutaneous injection; assay type: in vivo, rat; settings: Sprague-Dawley, rat, in vivo, sc
[10] = system: SD rats; assay: Systemic toxicity, subcutaneous injection; assay type: in vivo, rat; settings: TI = LD50/ED50, s.c.
[11] = target: hERG channel (Homo sapiens, UniProt Q12809); assay: hERG potassium current inhibition; assay type: cell-based
Sequence of hERG channel (Q12809 whole entry): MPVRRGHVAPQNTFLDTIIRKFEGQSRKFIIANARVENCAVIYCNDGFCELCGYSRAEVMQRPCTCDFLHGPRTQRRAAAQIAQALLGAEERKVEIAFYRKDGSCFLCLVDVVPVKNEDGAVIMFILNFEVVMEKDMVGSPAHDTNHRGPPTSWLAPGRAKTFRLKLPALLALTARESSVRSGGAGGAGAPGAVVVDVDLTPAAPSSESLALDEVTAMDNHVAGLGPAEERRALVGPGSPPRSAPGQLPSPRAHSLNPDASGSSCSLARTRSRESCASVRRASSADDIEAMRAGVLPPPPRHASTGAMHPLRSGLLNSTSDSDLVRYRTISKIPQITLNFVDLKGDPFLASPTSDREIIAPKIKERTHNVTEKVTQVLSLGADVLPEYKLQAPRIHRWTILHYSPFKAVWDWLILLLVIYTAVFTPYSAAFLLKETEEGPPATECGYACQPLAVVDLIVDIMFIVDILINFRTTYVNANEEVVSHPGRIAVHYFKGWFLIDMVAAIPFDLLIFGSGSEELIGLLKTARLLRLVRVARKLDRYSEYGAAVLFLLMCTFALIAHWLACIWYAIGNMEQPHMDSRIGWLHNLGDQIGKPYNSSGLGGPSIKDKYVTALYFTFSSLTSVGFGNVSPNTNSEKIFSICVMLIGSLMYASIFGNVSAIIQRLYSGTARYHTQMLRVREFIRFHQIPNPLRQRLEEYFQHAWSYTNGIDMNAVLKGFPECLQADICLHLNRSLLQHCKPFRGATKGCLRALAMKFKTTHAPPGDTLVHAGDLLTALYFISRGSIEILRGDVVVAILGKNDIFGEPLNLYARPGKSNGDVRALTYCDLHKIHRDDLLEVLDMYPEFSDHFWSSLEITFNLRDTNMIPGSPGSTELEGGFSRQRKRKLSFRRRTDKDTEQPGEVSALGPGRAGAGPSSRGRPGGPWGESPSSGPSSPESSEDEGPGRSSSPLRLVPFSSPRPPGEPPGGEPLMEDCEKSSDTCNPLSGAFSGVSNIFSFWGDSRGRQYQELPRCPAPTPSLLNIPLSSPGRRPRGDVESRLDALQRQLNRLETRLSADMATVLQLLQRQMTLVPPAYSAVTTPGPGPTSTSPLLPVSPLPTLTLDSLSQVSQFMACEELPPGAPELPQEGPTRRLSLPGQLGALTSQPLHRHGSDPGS

[12] = in vitro; assay type: in vitro ADME; settings: rat, microsomes, pH 7.4
[13] = in vitro; assay type: in vitro ADME; settings: human, microsomes, pH 7.4
[14] = Pharmacokinetics after subcutaneous injection; assay type: in vivo; settings: male, Sprague-Dawley, rat, plasma, sc, 62.3 mmol/L
[15] = system: rats; assay: Dental pulp injury pain model; assay type: in vivo, rat; settings: compared with AT
How it was run: (§1)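 Oral pain models in rats under 1%–3% isoflurane, with test compound given as local anesthetic. Food intake and body-weight change were measured on a precision balance over 24 h. Facial grooming was video-recorded for 1 h after dosing.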

[16] = system: rats; assay: Gingival incision pain model; assay type: in vivo, rat
How it was run: as §1

[17] = system: rats; assay: Tooth extraction pain model; assay type: in vivo, rat
How it was run: as §1

[18] = system: IL-1β, IL-6, TNFα; assay: LPS-induced inflammatory factor expression; assay type: cell-based, rat; settings: LPS 24 h, DRG neurons and PC12 cells; similar to LD, stronger than AT
[19] = system: NLRP3 inflammasome; assay: NLRP3 inflammasome activation after LPS; assay type: cell-based, rat
How it was run: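 DRG neurons and NGF-differentiated PC12 cells, with LPS given before or together with test compound. ASC specks: 3% paraformaldehyde 15 min, 0.5% Triton X-100 15 min, 5% BSA 2 h, anti-ASC 1:200 overnight at 4 °C, secondary 1:500 1 h in the dark, DAPI, fluorescence microscopy. Western blot: PVDF, 5% milk 2 h, anti-NLRP3 and anti-caspase-1 1:1000 overnight at 4 °C.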

[20] = system: DRG neurons; assay: LPS-induced ROS production, cytoplasmic mtDNA release, 8-OHdG; assay type: cell-based, rat; settings: PC12 cells
[21] = system: rats; assay: Local anesthetic toxicity, blood biochemistry and organ pathology; assay type: in vivo, rat
How it was run: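 Test compound was given in the rat sciatic nerve block model. Rats were killed at 7 and 14 days. Sciatic nerve and surrounding tissue were HE-stained and inflammatory cells counted in equal-sized areas (nerve:surrounding 1:1). Serum ALT, AST, LDH, α-HBDH, CREA and UREA were run on an automatic analyser. Heart, liver and kidney were HE-stained for pathology.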

Sequence of NaV1.5 (Q14524 whole entry): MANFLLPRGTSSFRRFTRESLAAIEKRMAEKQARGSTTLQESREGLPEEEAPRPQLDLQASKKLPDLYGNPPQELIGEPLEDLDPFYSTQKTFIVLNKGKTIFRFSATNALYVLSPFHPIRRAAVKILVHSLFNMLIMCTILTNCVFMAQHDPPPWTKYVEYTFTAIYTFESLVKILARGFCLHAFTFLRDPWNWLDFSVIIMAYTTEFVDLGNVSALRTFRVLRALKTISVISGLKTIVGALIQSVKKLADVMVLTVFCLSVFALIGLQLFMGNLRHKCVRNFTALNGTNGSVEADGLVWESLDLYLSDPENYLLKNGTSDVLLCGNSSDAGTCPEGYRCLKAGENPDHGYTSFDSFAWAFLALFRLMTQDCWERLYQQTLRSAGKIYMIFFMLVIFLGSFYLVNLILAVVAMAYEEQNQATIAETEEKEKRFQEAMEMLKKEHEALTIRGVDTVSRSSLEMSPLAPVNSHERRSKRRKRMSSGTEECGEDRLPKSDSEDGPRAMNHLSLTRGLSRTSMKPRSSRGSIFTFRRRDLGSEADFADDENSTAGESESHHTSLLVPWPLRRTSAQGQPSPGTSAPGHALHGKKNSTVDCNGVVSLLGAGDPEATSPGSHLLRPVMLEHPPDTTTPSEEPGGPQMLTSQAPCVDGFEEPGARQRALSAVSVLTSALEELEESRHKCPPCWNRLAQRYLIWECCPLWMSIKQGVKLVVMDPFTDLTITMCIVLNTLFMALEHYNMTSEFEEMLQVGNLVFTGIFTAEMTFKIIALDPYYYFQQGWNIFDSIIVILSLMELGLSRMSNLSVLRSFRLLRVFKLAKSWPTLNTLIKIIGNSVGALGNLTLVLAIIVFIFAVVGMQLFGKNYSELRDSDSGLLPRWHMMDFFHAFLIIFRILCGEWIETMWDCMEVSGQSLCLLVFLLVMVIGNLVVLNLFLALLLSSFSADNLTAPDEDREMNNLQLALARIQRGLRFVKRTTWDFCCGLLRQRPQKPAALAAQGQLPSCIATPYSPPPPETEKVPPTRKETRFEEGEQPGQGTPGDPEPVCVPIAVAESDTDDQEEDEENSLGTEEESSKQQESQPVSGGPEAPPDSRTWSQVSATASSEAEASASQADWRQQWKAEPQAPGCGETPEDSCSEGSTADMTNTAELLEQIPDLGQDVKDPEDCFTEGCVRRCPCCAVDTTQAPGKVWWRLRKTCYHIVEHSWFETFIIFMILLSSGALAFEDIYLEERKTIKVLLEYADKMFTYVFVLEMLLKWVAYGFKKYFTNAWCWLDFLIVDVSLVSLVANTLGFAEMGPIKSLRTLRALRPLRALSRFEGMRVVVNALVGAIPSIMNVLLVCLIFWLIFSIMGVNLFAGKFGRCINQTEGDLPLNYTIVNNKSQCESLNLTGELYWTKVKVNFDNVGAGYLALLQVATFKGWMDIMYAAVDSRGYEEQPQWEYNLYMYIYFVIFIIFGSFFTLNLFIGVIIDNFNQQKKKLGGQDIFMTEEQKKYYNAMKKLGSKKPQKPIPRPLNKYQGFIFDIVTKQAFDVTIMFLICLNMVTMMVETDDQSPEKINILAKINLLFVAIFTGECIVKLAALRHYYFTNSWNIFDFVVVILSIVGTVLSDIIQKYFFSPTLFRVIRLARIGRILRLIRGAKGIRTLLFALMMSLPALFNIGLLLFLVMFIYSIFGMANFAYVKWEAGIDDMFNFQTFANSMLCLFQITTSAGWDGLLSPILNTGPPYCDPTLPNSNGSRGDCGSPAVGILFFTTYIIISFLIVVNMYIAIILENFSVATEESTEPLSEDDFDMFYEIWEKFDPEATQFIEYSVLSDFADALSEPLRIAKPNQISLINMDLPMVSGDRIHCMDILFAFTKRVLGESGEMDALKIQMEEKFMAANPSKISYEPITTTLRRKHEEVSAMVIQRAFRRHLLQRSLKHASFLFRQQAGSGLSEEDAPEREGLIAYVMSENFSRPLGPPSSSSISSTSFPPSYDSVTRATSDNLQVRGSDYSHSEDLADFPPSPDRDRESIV

## COC(=O)c1scc(C)c1NC(=O)C(C)N1CCNCC1 (centres unmarked) [AT-1, methyl 4-methyl-3-(2-(piperazin-1-yl)propanamido)thiophene-2-carboxylate]
[1]
  k′ NaV1.5: 80.8
[2]
  subcutaneous infiltration duration: 240 min

## CCCCN1CCN(C(C)C(=O)Nc2c(C)csc2C(=O)OC)CC1 (centres unmarked) [AT-17, Methyl 3-(2-(4-butylpiperazin-1-yl)propanamido)-4-methylthiophene-2-carboxylate]
[1]
  k′ NaV1.5: 22.4
[2]
  subcutaneous infiltration duration: 400 min
[3]
  motor block duration: 260 min
  duration of effective sensory blockade: 200 min
[4]
  duration of action (anesthesia) under CFA-induced chronic inflammation: 83.3 min
[5]
  anesthesia result in acute inflammation model through plantar incision: improved results
[6]
  IC50: 31.6 ± 2.07 µM
[6]; rat DRG neurons
  reduction in the peak current compared to AT (I‒V relationship): 36.35%
[7]
  reduction in peak current compared to AT (I‒V relationship): 10.56%
[8]
  LD50: 43.5 mg/kg
[9]
  LD50 at 24 h: 424 mg/kg
[10]
  TI: 149.17
[11]
  inhibition at 100 μM/L: 38%
[12]
  half-life: 1.03 h
[13]
  half-life: 1.25 h
[14]
  AUC(0-t): 5550 ng·h/mL
  Tmax: 1 h
  half-life: 0.823 h
[15]
  weight loss and pain-related decreases in food intake: more effective
[16]
  face grooming frequency: significantly lowered
[16]; compared with AT
  recovery in body weight and food intake: more pronounced recovery
[17]
  weight loss and food intake: significantly mitigating
[18]
  inflammatory factors (IL-1β, IL-6, TNFα) expression: significantly inhibited
[19]; DRG neurons, PC12 cells
  LPS-induced ASC speck formation: inhibits
[19]; LPS, acute and chronic conditions
  NLRP3, ASC, and pro-Casp1 expression: modestly reduced
[20]
  LPS-induced ROS production, cytoplasmic mtDNA release, and 8-OHdG levels: reduced
[21]; rats, 7 days and 14 days post-administration
  ALT, AST, LDH, α-HBDH, CREA, UREA levels vs control group: no marked differences
[21]; rats, local administration to the sciatic nerve
  pathological assessment of heart, liver, and kidney vs control group: no significant pathological changes
[21]; sciatic nerve block model, HE, ImageJ
  number of inflammatory cells in tissues compared with AT: significantly lower

## COC(=O)c1scc(C)c1NC(=O)CN1CCN(C(C)C)CC1 [AT-21, Methyl 3-(2-(4-isopropylpiperazin-1-yl)acetamido)-4-methylthiophene-2-carboxylate]
[1]
  k′ NaV1.5: 5.8
[2]
  subcutaneous infiltration effect compared with AT: fewer effects than AT

## COC(=O)c1scc(C)c1NC(=O)C(C)N1CCN(C(C)(C)C)CC1 (centres unmarked) [AT-15, Methyl 3-(2-(4-(tert-butyl)piperazin-1-yl)propanamido)-4-methylthiophene-2-carboxylate]
[1]
  k′ NaV1.5: 116.4
[2]
  subcutaneous infiltration duration: 205 min
[3]
  motor block duration: 210 min
  duration of effective sensory blockade: 190 min

## CCC(C(=O)Nc1c(C)csc1C(=O)OC)N1CCN(C(C)C)CC1 (centres unmarked) [AT-22, Methyl 3-(2-(4-isopropylpiperazin-1-yl)butanamido)-4-methylthiophene-2-carboxylate]
[1]
  k′ NaV1.5: 21.4
[2]
  subcutaneous infiltration duration: 260 min
[3]
  motor block duration: 240 min
  duration of effective sensory blockade: 220 min

## CCCNC(C)C(=O)Nc1c(C)csc1C(=O)OC (centres unmarked) [AT, Methyl 4-methyl-3-(2-(propylamino)propanamido)thiophene-2-carboxylate, reference compound]
[1]
  k′ NaV1.5: 63
[2]
  subcutaneous infiltration duration: 120 min
[3]
  motor block duration: 90 min
[4]
  duration of action (anesthesia) under CFA-induced chronic inflammation: 30 min
[5]
  anesthesia result in acute inflammation model through plantar incision: underperformed
[6]
  IC50: 71.2 ± 3.06 µM
[8]
  LD50: 38.3 mg/kg
[9]
  LD50 at 24 h: 598 mg/kg
[10]
  TI: 125.83
[16]
  face grooming frequency: significantly lowered

## COC(=O)c1scc(C)c1NC(=O)C(C)N1CCN(C)CC1 (centres unmarked) [AT-11, Methyl 4-methyl-3-(2-(4-methylpiperazin-1-yl)propanamido)thiophene-2-carboxylate]
[1]
  k′ NaV1.5: 8
[2]
  subcutaneous infiltration duration: 260 min

## COCCN1CCN(C(C)C(=O)Nc2c(C)csc2C(=O)OC)CC1 (centres unmarked) [AT-20, Methyl 3-(2-(4-(2-methoxyethyl)piperazin-1-yl)propanamido)-4-methylthiophene-2-carboxylate]
[1]
  k′ NaV1.5: 92

## COC(=O)c1scc(C)c1NC(=O)C(C)N1CCN(C(C)C)CC1 (centres unmarked) [AT-13, Methyl 3-(2-(4-isopropylpiperazin-1-yl)propanamido)-4-methylthiophene-2-carboxylate]
[1]
  k′ NaV1.5: 23.2
[2]
  subcutaneous infiltration duration: 275 min
[3]
  motor block duration: 140 min
  duration of effective sensory blockade: 145 min
[5]
  anesthesia result in acute inflammation model through plantar incision: improved results

## COC(=O)c1scc(C)c1NC(=O)C(C)N1CCN(C)C(C)C1 (centres unmarked) [AT-2, Methyl 3-(2-(3,4-dimethylpiperazin-1-yl)propanamido)-4-methylthiophene-2-carboxylate]
[1]
  k′ NaV1.5: 92

## COC(=O)c1scc(C)c1NC(=O)C(C)N1CCN(CC2CC2)CC1 (centres unmarked) [AT-14, Methyl 3-(2-(4-(cyclopropylmethyl)piperazin-1-yl)propanamido)-4-methylthiophene-2-carboxylate]
[1]
  k′ NaV1.5: 22

## COC(=O)c1scc(C)c1NC(=O)C(C)N1CC(C)OC(C)(C)C1 (centres unmarked) [AT-8, Methyl 4-methyl-3-(2-(2,2,6-trimethylmorpholino)propanamido)thiophene-2-carboxylate]
[1]
  k′ NaV1.5: 36.8
